# The other results are listed elsewhere or left out. Active and inactive are the calls of the source.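 How the source made its calls, unless noted: active means mean duplicate activation above the buffer control mean plus 5 SD of those controls; inactive means the rest.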
# Columns and labels:
# [1] = target: T1, Potassium voltage-gated channel subfamily E member 1 (Homo sapiens) + Potassium voltage-gated channel subfamily KQT member 1 (Homo sapiens) (UniProt P15382+P51787); test: KCNQ1/KCNE1 complex potentiators, confirmation, selectivity assay for KCNQ1 potentiator project, thallium flux, CHO-K1 KCNQ1/E1 cells (AID 493186); conditions: FluxOR thallium flux, at 10 µM; stronger effect = higher value;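 on activation: 0% = assay buffer control and 100% = R-L3 activator control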
# T1 sequence (P51787 whole entry, looked up): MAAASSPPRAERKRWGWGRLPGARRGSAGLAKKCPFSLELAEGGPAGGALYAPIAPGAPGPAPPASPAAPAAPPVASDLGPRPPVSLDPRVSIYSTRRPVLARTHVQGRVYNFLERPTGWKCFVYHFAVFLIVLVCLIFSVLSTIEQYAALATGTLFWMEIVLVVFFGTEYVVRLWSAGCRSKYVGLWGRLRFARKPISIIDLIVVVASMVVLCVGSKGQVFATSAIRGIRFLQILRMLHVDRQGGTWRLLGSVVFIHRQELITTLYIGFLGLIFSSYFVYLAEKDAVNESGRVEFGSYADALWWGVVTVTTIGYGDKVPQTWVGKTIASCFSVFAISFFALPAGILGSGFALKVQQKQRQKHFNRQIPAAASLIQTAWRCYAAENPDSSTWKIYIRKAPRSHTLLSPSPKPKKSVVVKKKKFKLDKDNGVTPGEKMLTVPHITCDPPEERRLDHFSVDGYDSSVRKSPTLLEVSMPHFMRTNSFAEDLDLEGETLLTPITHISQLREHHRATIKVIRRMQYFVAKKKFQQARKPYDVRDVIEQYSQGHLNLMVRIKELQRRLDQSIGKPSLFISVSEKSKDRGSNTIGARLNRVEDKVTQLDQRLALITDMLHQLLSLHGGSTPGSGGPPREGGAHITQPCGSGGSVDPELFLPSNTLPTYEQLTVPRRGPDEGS
# Summary of the method: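 Assay system: CHO-K1 cells with KCNQ1/E1 | Dosing: Single compound concentration per well | Incubation: Dye 90 min, compound 20 min, room temperature | Measured by: FluxOR Tl+ flux fluorescence, kinetic read | Controls: Buffer low control, R-L3 high control | Replicates: Duplicate wells per compound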
# [2] = thallium flux effects in parental CHO cells, counter-screen for KCNQ1 inhibitor project, cell-based, Tl flux (AID 588366;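 active means mean of duplicate thallium-flux fluorescence ratios in parental host cells more than 5 SD below the buffer control mean, cut at about 0.38 in these data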;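 further: ratio is peak minus minimum fluorescence divided by baseline fluorescence; actives read low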); conditions: parental CHO-K1, FluxOR thallium flux fluorescence ratio; at 10 µM; stronger effect = lower value; zero means no signal rise above baseline
# Summary of the method: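 Assay system: CHO-K1 parental line without KCNQ1; Control set: buffer-only controls; Detection: kinetic Tl+ flux fluorescence with FluxOR dye; Schedule: FluxOR dye loading 90 min, compound exposure 20 min, room temperature.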
# [3] = target: Potassium voltage-gated channel subfamily KQT member 2 (Rattus norvegicus) (UniProt O88943); test: KCNQ2 channel inhibition, selectivity assay for KCNQ1 inhibitor project, cell-based (AID 651746;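 active means mean percent inhibition of the KCNQ2 thallium signal more than 5 SD above the buffer-only control wells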); conditions: KCNQ2 cells, FluxOR thallium flux fluorescence, at 10 µM; stronger effect = higher value
# Potassium voltage-gated channel subfamily KQT member 2 (Rattus norvegicus), sequence (O88943 whole entry, looked up): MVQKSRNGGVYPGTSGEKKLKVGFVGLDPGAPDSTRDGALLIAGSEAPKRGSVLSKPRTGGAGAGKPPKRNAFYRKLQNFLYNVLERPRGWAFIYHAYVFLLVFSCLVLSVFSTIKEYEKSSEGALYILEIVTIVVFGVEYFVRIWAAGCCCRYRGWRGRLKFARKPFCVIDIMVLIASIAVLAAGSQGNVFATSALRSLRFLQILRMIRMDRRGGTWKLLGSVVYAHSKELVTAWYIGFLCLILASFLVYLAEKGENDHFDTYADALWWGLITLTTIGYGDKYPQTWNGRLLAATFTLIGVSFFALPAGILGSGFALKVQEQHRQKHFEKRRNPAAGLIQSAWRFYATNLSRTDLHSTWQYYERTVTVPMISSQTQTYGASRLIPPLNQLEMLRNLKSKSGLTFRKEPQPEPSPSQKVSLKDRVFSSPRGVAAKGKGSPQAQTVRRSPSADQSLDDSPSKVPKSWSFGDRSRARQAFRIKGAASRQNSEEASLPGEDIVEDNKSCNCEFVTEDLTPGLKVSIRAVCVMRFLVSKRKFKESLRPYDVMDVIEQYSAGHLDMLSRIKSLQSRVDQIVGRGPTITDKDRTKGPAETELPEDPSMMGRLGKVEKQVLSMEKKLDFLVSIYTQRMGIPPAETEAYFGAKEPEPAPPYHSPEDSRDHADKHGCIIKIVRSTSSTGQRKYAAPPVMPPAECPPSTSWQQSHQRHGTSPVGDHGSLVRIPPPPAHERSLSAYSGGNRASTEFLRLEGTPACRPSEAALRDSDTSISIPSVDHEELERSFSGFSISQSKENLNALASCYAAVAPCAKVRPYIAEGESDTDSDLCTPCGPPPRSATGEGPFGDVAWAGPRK
# [4] = target: T1, Potassium voltage-gated channel subfamily E member 1 (Homo sapiens) + Potassium voltage-gated channel subfamily KQT member 1 (Homo sapiens); test: KCNQ1/KCNE1 channel inhibition, selectivity assay for KCNQ1 inhibitor project, CHO-K1 cells, thallium flux, FluxOR (AID 652147;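 active means mean percent inhibition of duplicate wells above the buffer-only control mean plus 3 SD of those controls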); conditions: FluxOR thallium flux fluorescence, at 10 µM; stronger effect = higher value
# Summary of the method: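 System – KCNQ1/KCNE1 cells · Also added – depolarizing thallium/potassium stimulus, 5x stock with 12.5 mM Tl2SO4 and K2SO4 · Incubation – dye 90 min and compound 20 min at room temperature · Signal – kinetic FluxOR thallium-sensitive fluorescence, 1 Hz sampling, 150 s post-stimulus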
smiles,measurement,setting,value
CC(Oc1ccc(Cl)cc1)C(=O)NNC(=S)NC(=O)c1ccco1 (configuration not stated),activation,[1],13.8% (active)
Cc1ccccc1C(=O)NNC(=S)NC(=O)c1ccc(Cl)cc1Cl,activation,[1],19.9% (active)
CC(C)(C)C(=O)NC(=S)NNC(=O)C(c1ccccc1)c1ccccc1,outcome,[1],inactive
COc1ccc(C(=O)NNC(=S)NC(=O)c2ccccc2)cc1,activation,[1],20.5% (active)
Cc1onc(-c2ccccc2)c1C(=O)NNC(=S)NC(=O)c1ccc(Br)cc1,outcome,[1],inactive
CCCCC(=O)NNC(=S)NC(=O)C(c1ccccc1)c1ccccc1,outcome,[1],inactive
Cc1cccc(C(=O)NNC(=S)NC(=O)c2ccccc2)c1,activation,[1],46.6% (active)
COc1ccc(C(=O)NC(=S)NNC(=O)c2cccc(C)c2)cc1,activation,[1],31.9% (active)
CC1CN(C(=O)c2ccc(NS(=O)(=O)c3ccc(C(C)(C)C)cc3)cc2)CC(C)O1 (configuration not stated),outcome,[1],inactive
Cc1cccc(C(=O)NC(=S)NNC(=O)c2ccccc2Cl)c1,outcome,[1],inactive
Cc1ccc(OCC(=O)NNC(=S)NC(=O)C(C)(C)C)c(Br)c1,outcome,[1],inactive
Cc1onc(-c2ccccc2)c1C(=O)NNC(=S)NC(=O)c1ccc(Cl)cc1Cl,outcome,[1],inactive
NC(=Nc1ccccc1)Nc1ccccc1,outcome,[1],inactive
Cc1onc(-c2ccccc2)c1C(=O)NNC(=S)NC(=O)c1ccc(F)cc1,outcome,[1],inactive
CCN1/C(=C\c2ccc3ccccc3[n+]2CC)Sc2cc(C)ccc21,fluorescence ratio (Tl flux),[2],0.043 (active)
same,outcome,[3],inactive
same,outcome,[4],inactive

# — PubChem BioAssay
